# Sampled rows, rich in hits. Any-hit rate of the full collection: about 1.8%.
# NSD2 HMT inh – inhibitors of human histone methyltransferase NSD2 | hit rate 0.54% among 310,000 | NSD2 peptide methylation, AlphaScreen, 120 min | inhibition, % at 12.5 µM | AID 743445 | O96028; in the data active = inhibition above about 50%
# Casp6 inh – blocks human caspase-6 cleavage activity; purified caspase-6, Z-VEID-R110 cleavage fluorescence; inhibition, % at 12.5 µM; hit rate 0.53% among 350,000; AID 686996;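 active = mean inhibition across replicates at least about 35%, with every replicate also reaching that limit, limit read from the data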
# UHRF1 binding – UHRF1 methyl-DNA binding inhibition; hit rate 0.75% among 370,000; UHRF1 binding to methylated oligo, TR-FRET; Q96T88; inhibition, % at 4.4 µM; in the data active = inhibition above about 21%;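 note: UHRF1 SRA domain binding a hemimethylated CpG hairpin DNA probe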
# LEDGF integ inh – blocks HIV-1 LEDGF/p75-dependent DNA integration; TR-FRET IN-LEDGF/p75 DNA integration, Eu/Cy5; inhibition, % at 3.7 µM; hit rate 0.64% among 370,000;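 active = inhibition above the screen-wide mean plus 3 SD, cut at about 13% in these data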;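 note: signal is the Cy5 over europium emission ratio at 671 and 618 nm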
# MBD2 DNA inh – inhibitors of human MBD2 binding to methylated oligonucleotide; Q9UBB5; hit rate 0.31% among 370,000; inhibition, % at 4.4 µM; AID 686964; TR-FRET; in the data active = inhibition above about 13%
# Target sequence (Q9UBB5 whole entry, looked up): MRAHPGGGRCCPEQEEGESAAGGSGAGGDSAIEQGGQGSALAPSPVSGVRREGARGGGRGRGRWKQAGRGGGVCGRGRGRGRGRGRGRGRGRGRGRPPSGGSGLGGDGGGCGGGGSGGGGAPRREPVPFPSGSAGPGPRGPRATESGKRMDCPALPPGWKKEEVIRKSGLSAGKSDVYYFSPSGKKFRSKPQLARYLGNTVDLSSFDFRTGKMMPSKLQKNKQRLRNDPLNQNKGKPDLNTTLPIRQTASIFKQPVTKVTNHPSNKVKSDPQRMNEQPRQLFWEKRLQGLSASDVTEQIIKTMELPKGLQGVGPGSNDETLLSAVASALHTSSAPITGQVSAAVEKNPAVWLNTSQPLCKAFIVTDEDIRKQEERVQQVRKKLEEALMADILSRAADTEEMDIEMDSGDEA
# TDP2 inh – TDP2 (human) inhibition, absorbance primary screen | O95551 | recombinant TDP2, T5PNP hydrolysis, p-nitrophenol absorbance 415 nm | inhibition, % at 12.8 µM | hit rate 0.34% among 370,000 | AID 720702;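 active = inhibition above the mean of all tested compounds plus 3 SD, set per campaign, cut at about 25% in these data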
#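 System: recombinant human TDP2 / Amount: 120 nM TDP2 per well / Also added: 5 mM T5PNP chromogenic substrate / Doses: 12.8 µM single point, 1% DMSO / Incubation: 2 h at 37 °C / Detection: p-Nitrophenol epi absorbance / Evaluation: % inhibition relative to enzyme-containing and enzyme-free wells / Repeats: singlicate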
# TDP2 confirm – confirmation of human TDP2 inhibitors | shares compounds with TDP2 inh | recombinant human TDP2, absorbance read-out | inhibition, % at 12.8 µM | hit rate 22% among 1,100; in the data active = inhibition above about 25%
# IN multimer up – counter-screen for LEDGF/p75 integration inhibitors: HIV-1 integrase multimerization activators; hit rate 17% among 2,000; shares compounds with LEDGF integ inh; activation, % at 7.7 µM; AID 1053131; TR-FRET HIV-1 integrase multimerization, biochemical; in the data active = activation above about 8.9%
# TR-FRET interf – counter-screen for LEDGF/p75 integration inhibitors: TR-FRET optical interference; shares compounds with LEDGF integ inh; TR-FRET optical interference counterscreen, HIV-1 IN multimerization; inhibition, % at 7.7 µM; 2,000 tested, under 10 active;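 active = inhibition above the mean over all tested compounds plus 3 SD, which no compound reached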
# LEDGF integ conf – LEDGF/p75-dependent HIV-1 integration inhibition, confirmation; hit rate 36% among 2,000; shares compounds with LEDGF integ inh; inhibition, % at 3.7 µM; TR-FRET LEDGF/p75-dependent HIV-1 integration, biochemical; in the data active = inhibition above about 14%
# AlphaScreen art – counter-screen for NSD2 inhibitors: AlphaScreen artifacts | AlphaScreen artifact counterscreen, preloaded methylated H4 peptide | AC35, µM (series often up to 10 µM) | hit rate 9.4% among 1,500 | shares compounds with NSD2 HMT inh; call rule not given here
# Hits are given with their value; - = inactive; . = not tested or not shown.
SMILES,NSD2 HMT inh,Casp6 inh,UHRF1 binding,LEDGF integ inh,MBD2 DNA inh,TDP2 inh,TDP2 confirm,others
COc1ccc(OCC#CCN2CCNCC2)cc1,-,-,-,-,-,31,-,
COC(=O)C(O)(c1c(C)[nH]n(-c2ccccc2)c1=O)C(F)(F)F (stereo not drawn),.,.,-,26,-,27,44,IN multimer up=-;TR-FRET interf=-;LEDGF integ conf=-
O=C(CN1CCOCC1)c1cccc2ccccc12,-,.,-,-,-,25,-,
Nc1c(C(=O)NCCCc2ccccc2)c2nc3ccccc3nc2n1Cc1cccs1,-,.,-,26,-,60,-,IN multimer up=-;TR-FRET interf=-;LEDGF integ conf=-
CC(C)OCCCNC(=O)c1c(N)n(CC2CCCO2)c2nc3ccccc3nc12 (stereo not drawn),99,55,-,29,-,82,-,IN multimer up=-;TR-FRET interf=-;LEDGF integ conf=-
COC(=O)[C@H]1[C@H](CO)[C@H]2Cn3c(ccc(-c4ccccc4)c3=O)[C@@H]1N2CC1CCOCC1,.,-,.,.,.,.,.,
CCn1cc(C=C2C(=O)NC(=O)NC2=O)c2ccccc21,-,-,-,-,-,28,-,
O=C(O)[C@@H]1[C@@H](CO)[C@@H]2Cn3c(ccc(-c4cccnc4)c3=O)[C@H]1N2S(=O)(=O)c1ccccc1F,.,-,.,.,.,.,.,
COCCCn1c(N)c(C(=O)NCCC(C)C)c2nc3ccccc3nc21,109,.,-,-,-,41,-,AlphaScreen art=-
Nc1c(Br)cc2c3c(cccc13)-c1ccccc1-2,-,-,-,-,-,64,-,
CCCCn1c(N)c(C(=O)NCc2cccs2)c2nc3ccccc3nc21,-,.,-,-,-,-,.,
O=C(NC1CCCCC1)Oc1cc2oc(=O)sc2cc1Cl,67,-,-,-,-,29,-,
COC(=O)[C@H]1[C@H](CO)[C@H]2Cn3c(ccc(-c4ccccc4F)c3=O)[C@@H]1N2C(C)=O,.,-,.,.,.,.,.,
CCCCn1c(N)c(C(=O)OCCOC)c2nc3ccccc3nc21,-,-,-,-,-,-,.,
O=C(CN1CCOCC1)c1ccc(Br)cc1,-,-,-,-,-,-,.,
COC(=O)C(O)(c1c[nH]c2ccccc12)C(F)(F)F (stereo not drawn),-,.,-,-,-,-,.,
CC=Cc1ccc2n(c1=O)C[C@@H]1[C@@H](CO)[C@H](C(=O)O)[C@H]2N1S(=O)(=O)c1ccccc1F (mixture of isomers),.,-,.,.,.,.,.,
CCC(=Nc1ccccc1N)c1c(O)[nH]c(=O)[nH]c1=O,-,-,-,-,-,25,-,
O=C1CNC[C@@H]2[C@@H](c3ccc(Br)cc3)[C@H](CO)N12,.,-,.,.,.,.,.,
O=C(Cc1ccccn1)N1CCCCN2[C@H](CO)[C@H](c3ccc(C#Cc4ccccc4)cc3)[C@@H]2C1,.,-,.,.,.,.,.,
CCCCn1c(NS(=O)(=O)c2ccc(C)cc2)c(C(=O)OCC)c2nc3ccccc3nc21,-,-,-,32,-,71,36,IN multimer up=-;TR-FRET interf=-;LEDGF integ conf=-
COc1ccc(OCC#CCN2CCCCCC2)cc1,-,-,-,-,-,-,.,
COc1cc2c(cc1OC)-c1c(OC)c(OC)cc3c1C(C2)N(C)CC3 (stereo not drawn),.,69,34,20,-,52,60,IN multimer up=-;TR-FRET interf=-;LEDGF integ conf=-
O=C(O)[C@H]1[C@H](CO)[C@H]2Cn3c(ccc(-c4ccncc4)c3=O)[C@@H]1N2C(=O)C1CCCC1,.,-,.,.,.,.,.,
Cc1ccccc1-c1ccc([C@@H]2[C@H](CO)N3CCCCN(C(=O)Cc4ccccn4)C[C@@H]23)cc1,.,-,.,.,.,.,.,
